Screening results from PubChem BioAssay.
The list is not random: actives were taken first. Their share in the collection is about 2.5%.
DNMT1 inh: blocks human DNA methyltransferase DNMT1 | P26358 | DNMT1 molecular beacon, Hinp1I cleavage, fluorescence | inhibition (reported as % activation of signal), % at 10 µM | hit rate 0.83% among 360,000 | AID 588458; in the data active means inhibition above about 50%
MBD2 inh: blocks human MBD2 binding to methylated DNA; Q9UBB5; TR-FRET, MBD2 binding to methylated oligonucleotide; inhibition, % at 4.4 µM; hit rate 0.31% among 370,000; AID 686964; in the data active means inhibition above about 13%
UHRF1 MBD2 ctr: blocks human UHRF1 binding to methylated DNA; hit rate 0.75% among 370,000; inhibition, % at 4.4 µM; Q96T88; UHRF1 binding to methylated oligo, TR-FRET; AID 687016; in the data active means inhibition above about 21%;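 further: UHRF1 SRA domain binding a hemimethylated CpG hairpin DNA probe; 0% = median of test compound wells and 100% = reference inhibitor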
Pemphigus Ab inh: blocks pemphigus antibody binding to human desmoglein-3 | DSG3-coupled beads, scFv-anti-DSG3-GFP binding, flow cytometry; stronger effect = lower value | binding (percent of control), % at 10 µM | hit rate 0.48% among 310,000;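 active means binding more than 3 SD below its plate's average and above zero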
HCV NS3 hel inh: blocks Hepatitis C virus NS3 helicase unwinding. NS3 helicase DNA unwinding, Cy5 molecular beacon fluorescence. inhibition, % at 10.9 µM. hit rate 0.56% among 290,000. AID 1800;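 active means inhibition above the mean of all tested compounds plus 3 SD, set per campaign, cut at about 35% in these data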;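 further: 0% = DMSO wells and 100% = thioflavine S control wells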
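Test system: hepatitis C virus NS3 helicase domain fragment enzyme. Also added: annealed dual-labelled DNA beacon duplex, ATP-started. Timing: 60 min unwinding reaction at 25 °C after ATP addition. Technique: Cy5 fluorescence. Measure: % inhibition of unwinding.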
SUMO1 PPI mod: SUMO1-SIM interaction modulation | P63165 | SUMO1 binding to a labelled peptide, TR-FRET, 1 h | inhibition, % at 20 µM | hit rate 0.33% among 360,000
Target sequence (P63165 whole entry, looked up): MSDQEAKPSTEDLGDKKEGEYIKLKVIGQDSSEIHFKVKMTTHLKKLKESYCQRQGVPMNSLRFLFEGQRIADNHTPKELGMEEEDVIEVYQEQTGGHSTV
NS3 helicase cf: HCV NS3 helicase inhibition, confirmation assay; NS3 helicase DNA unwinding, Cy5 molecular beacon fluorescence; inhibition, % at 10.9 µM; shares compounds with HCV NS3 hel inh; AID 1943; hit rate 31% among 1,600;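 active means inhibition above the mean of all tested compounds plus 3 SD, cutoff set per campaign, cut at about 36% in these data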
FID counter trip: displaces DNA intercalator in HCV helicase counter-screen; inhibition, % at 7.9 µM; hit rate 4% among 1,600; shares compounds with HCV NS3 hel inh; AID 1945; DNA fluorescent intercalator displacement, fluorescence;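 further: 0% = vehicle and 100% = reference compound; higher means more displacement of ethidium bromide from the DNA hairpin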
FID counter DR: displaces fluorescent intercalator from DNA, HCV helicase counter-screen | shares compounds with HCV NS3 hel inh | fluorescent intercalator displacement from DNA, fluorescence | IC50, µM | 120 tested, under 10 active; call rule not given here
Active calls of the source: *; i = inactive; / = not tested or not shown. Unless noted, no stated cut-off is given here; in the data, active means inhibition above about 37%; inactive means the rest.

SMILES	DNMT1 inh	MBD2 inh	UHRF1 MBD2 ctr	Pemphigus Ab inh	HCV NS3 hel inh	SUMO1 PPI mod	NS3 helicase cf	FID counter trip	others
O=C(NCc1cccnc1)c1ccc(-c2cc(Cl)ccc2Cl)o1	1	-1	0	106	-7	-7	/	/
Oc1c(/C=C/C=C/C=Nc2ccccc2)sc(=S)n1Cc1ccccc1	29	2	-3	100	44*	12	65*	33	FID counter DR=i
C#CCN1C(=O)S/C(=C\c2ccc(-c3ccc(Cl)c(C(=O)O)c3)o2)C1=O	14	3	9	96	40*	-1	56*	-14
CC1=CN2C(=N)/C(=C/c3ccc([N+](=O)[O-])o3)C(=O)N=C2S1	27	3	8	110	51*	-4	53*	12	FID counter DR=>79
O=C(NCCc1cccs1)C12CN(Cc3ccccc3)CC1C(c1cccc([N+](=O)[O-])c1)=NO2 (stereo not drawn)	-8	10	0	94	56*	-16	2	-21
O=C(CN1CCN(c2cccc(Cl)c2)CC1)N1CCCC1	0	2	1	99	-7	-2	/	/
CCN1CCN(Cc2ccc(NC(=O)c3ccc(C)c(NC(=O)c4ccno4)c3)cc2C(F)(F)F)CC1	-3	6	5	106	/	5	/	/
Cc1cccc(-c2oc3ccc(-c4ccc5c(c4)OCO5)cc3c2/C=C/c2ccc(N)cc2)c1	-34	/	/	96	45*	0	-8	17
Cc1ccc(NC(=O)CSc2sc3c(O)cc(=O)[nH]c3c2C#N)c(F)c1	9	1	4	100	36*	39	27	1
Cc1cccc(NC(=O)Cn2nnc(-c3cccs3)n2)c1C	6	-5	-4	98	0	-2	/	/
CCOc1cc(C(=O)Nc2ccc(N3CCN(S(C)(=O)=O)CC3)cc2)cc(OCC)c1OCC	7	2	11	104	39*	7	-2	-29
CSCC(C)N1CCC(N2CCC(C(=O)NCc3ccccn3)CC2)CC1 (stereo not drawn)	1	3	-2	114	3	2	/	/
NNc1nc2c(-c3cccc(C(F)(F)F)c3)nnn2c2ccccc12	13	-5	-3	106	43*	6	0	17
CC(=O)C1=C(O)C(=O)N(Cc2ccccc2)C1c1ccc(Br)cc1 (stereo not drawn)	0	-3	-3	99	41*	-2	22	-9
COc1cccc(C2C(C#N)=C(N)OC3=C2C(=O)CC(c2ccco2)C3)c1OCc1ccc(F)cc1 (stereo not drawn)	10	2	12	87	39*	8	64*	-3	FID counter DR=>79
Cc1ccc(C(C)CCN2CCC(n3nccc3NC(=O)c3ccccc3)CC2)o1 (stereo not drawn)	-1	3	-1	101	-6	1	/	/
CSCCC(c1nc2ccccc2[nH]1)n1c(/C=C/c2ccc(Cl)cc2)nc2ccccc21 (stereo not drawn)	/	0	3	/	/	/	/	/
CN(C(=O)CSc1nnc(-c2ccccc2)c(-c2ccccc2)n1)C1CCS(=O)(=O)C1 (stereo not drawn)	8	3	3	120	3	-20	/	/
Cc1c(NC(=O)/C(C#N)=C/c2ccc(-c3ccccc3Cl)o2)c(=O)n(-c2ccccc2)n1C	10	-5	-4	101	-7	-5	/	/
CCN1CCN(C(=O)CCNC(=O)Cn2ccc3ccccc3c2=O)CC1	-2	-3	-2	103	5	1	/	/
COC(=O)C(C)N1C(=O)S/C(=C\c2ccc(-c3ccc(C(=O)O)cc3C)o2)C1=O (stereo not drawn)	19	0	16	100	16	-3	/	/
COc1ccc(/C=C2\N=C(C)OC2=O)cc1OC	5	-1	0	96	38*	-8	-13	18
COc1cc(/C=N/NC(N)=O)cc([N+](=O)[O-])c1O	-2	-22	-10	92	39*	-10	-12	5
Cc1ccc(Cn2ncc3c(NCCCN(C)C)ncnc32)cc1	1	1	0	101	-34	2	/	/
O=C(Nc1cccnc1Cl)c1cc2c(s1)-c1ccccc1OC2	12	4	-2	102	1	-7	/	/
COc1ccc(N(Cc2cc3ccc(C)cc3[nH]c2=O)C(=O)c2ccco2)cc1	-3	-5	-6	110	-8	5	/	/
